Measured values: ChEMBL document CHEMBL4371016, “Proline- and Arginine-Rich Peptides as Flexible Allosteric Modulators of Human Proteasome Activity” (J Med Chem, 2019)
Residues, ends and D or L forms follow the SMILES beside them.

Tests used:
[1] = target: T1, Proteasome Macropain subunit MB1 (Homo sapiens, UniProt P28074); test: Negative allosteric modulation of SDS-activated human erythrocytes 20S proteasome chymotrypsin like activity using Suc-LLVY-AMC as substrate measured every 2 mins up to 60 mins by fluorescence assay
T1 sequence (P28074 whole entry): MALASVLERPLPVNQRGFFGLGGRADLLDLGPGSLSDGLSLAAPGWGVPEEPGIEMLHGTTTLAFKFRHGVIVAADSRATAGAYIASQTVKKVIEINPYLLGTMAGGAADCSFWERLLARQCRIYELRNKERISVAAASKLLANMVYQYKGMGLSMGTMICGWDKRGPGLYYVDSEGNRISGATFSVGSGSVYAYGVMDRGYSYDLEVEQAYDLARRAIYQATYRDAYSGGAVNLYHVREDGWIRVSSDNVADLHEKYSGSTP
In short: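 1.4 nM CP (0.001 mg/mL) in 50 mM Tris-HCl pH 8.0, activated with 0.005% SDS where stated, otherwise latent. Suc-LLVY-AMC at 100 μM final. AMC fluorescence read every 2 min up to 60 min at 37 °C. Activity relative to DMSO-treated enzyme, from at least three independent replicates. Peptide stocks 10 mM in DMSO.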

Fibroblast = test: Cytotoxicity against human primary fibroblasts assessed as effect on cell viability up to 20 uM after 24 hrs by WST1 assay; type: cell-based
In short: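 Primary human fibroblasts GM04390 in DMEM with 10% heat-inactivated FBS and antibiotics, at 3% O2, 5% CO2, 37 °C; seeded at 100 000 cells/mL, switched to Optimem at 24 h, exposed at 48 h to 0.1–20 μM peptide or DMSO for 24 h. Viability read by WST-1 (10% reagent, 4 h), absorbance 450 nm.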

[2] = target: T1, Proteasome Macropain subunit MB1; test: Non-competitive mixed-type inhibition of SDS-activated human erythrocytes 20S proteasome chymotrypsin like activity using Suc-LLVY-AMC as substrate measured every 2 mins up to 60 mins by fluorescence assay
In short: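 SDS-activated CP at 1.4 nM. Suc-LLVY-AMC varied from 20 to 200 μM at inhibitor levels of 0.05, 0.1 and 0.2 μM. Fluorescence read kinetically at 37 °C. […] Three independent replicates.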

[3] = target: T1, Proteasome Macropain subunit MB1; test: Negative allosteric modulation of 1 uM Rpt5-activated human erythrocytes 20S proteasome chymotrypsin like activity using Suc-LLVY-AMC as substrate measured every 1 min up to 60 mins by fluorescence assay
In short: (§1)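 Suc-LLVY-AMC at 100 μM final. AMC fluorescence read every 1 min for 60 min at 37 °C. Activity relative to DMSO vehicle, at least three independent replicates.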

[4] = target: T1, Proteasome Macropain subunit MB1; test: Negative allosteric modulation of 10 uM Rpt5-activated human erythrocytes 20S proteasome chymotrypsin like activity using Suc-LLVY-AMC as substrate measured every 1 min up to 60 mins by fluorescence assay; in short: as §1

## CC(C)C[C@H](NC(=O)[C@@H]1CCCN1C(=O)[C@@H]1CCCN1C(=O)[C@@H]1CCCN1C(=O)[C@@H]1CCCN1C(=O)[C@H](CCCNC(=N)N)NC(=O)[C@H](CCCNC(=N)N)NC(=O)[C@@H](N)CCCNC(=N)N)C(=O)N[C@@H](Cc1ccc(O)cc1)C(=O)N[C@@H](C)C(=O)O (H-RRRPPPPLYA-OH)
[1]
  IC50: Not Active

## C[C@H](NC(=O)[C@H](Cc1ccc(O)cc1)NC(=O)[C@H](Cc1ccc(O)cc1)NC(=O)[C@@H]1CCCN1C(=O)[C@@H]1CCCN1C(=O)[C@@H]1CCCN1C(=O)[C@@H]1CCCN1C(=O)[C@H](CCCNC(=N)N)NC(=O)[C@H](CCCNC(=N)N)NC(=O)[C@@H](N)CCCNC(=N)N)C(=O)O (H-RRRPPPPYYA-OH)
[1]
  IC50: Not Active
Fibroblast
  Activity: Non-Toxic

## CC(C)C[C@H](NC(=O)[C@H](Cc1ccc(O)cc1)NC(=O)[C@@H]1CCCN1C(=O)[C@@H]1CCCN1C(=O)[C@H](CCCNC(=N)N)NC(=O)[C@@H]1CCCN1C(=O)[C@H](CCCNC(=N)N)NC(=O)[C@H](CCCNC(=N)N)NC(=O)[C@@H](N)CCCNC(=N)N)C(=O)N1CCC[C@H]1C(=O)N[C@@H](CCCNC(=N)N)C(=O)N[C@@H](Cc1ccccc1)C(=O)NCC(=O)O (H-RRRPRPPYLPRFG-OH)
[1]; read-out: IC50
  IC50: 99 nM

## CC(C)C[C@H](NC(=O)[C@H](Cc1ccc(O)cc1)NC(=O)[C@@H]1CCCN1C(=O)[C@@H]1CCCN1C(=O)[C@H](CCCNC(=N)N)NC(=O)[C@@H]1CCCN1C(=O)[C@H](CCCNC(=N)N)NC(=O)[C@H](CCCNC(=N)N)NC(=O)[C@@H](N)CCCNC(=N)N)C(=O)N1CCC[C@H]1C(=O)N[C@@H](CCCNC(=N)N)C(=O)N[C@@H](Cc1c[nH]c2ccccc12)C(=O)NCC(N)=O (H-RRRPRPPYLPRWG-NH2)
[1]; read-out: IC50
  IC50: 113 nM

## CC(C)C[C@H](NC(=O)[C@H](Cc1ccc(O)cc1)NC(=O)[C@@H]1CCCN1C(=O)[C@@H]1CCCN1C(=O)[C@H](CCCNC(=N)N)NC(=O)[C@@H]1CCCN1C(=O)[C@H](CCCNC(=N)N)NC(=O)[C@H](CCCNC(=N)N)NC(=O)[C@@H](N)CCCNC(=N)N)C(=O)N1CCC[C@H]1C(=O)N[C@@H](CCCNC(=N)N)C(=O)N[C@@H](Cc1c[nH]c2ccccc12)C(=O)NCC(=O)O (H-RRRPRPPYLPRWG-OH)
[1]; read-out: IC50
  IC50: 50 nM
[2]
  Ki: 4.8 nM
[3]
  IC50: 560 nM
[4]
  IC50: 500 nM

## CC(C)C[C@H](NC(=O)[C@H](Cc1ccc(O)cc1)NC(=O)[C@H](CCCNC(=N)N)NC(=O)[C@H](CCCNC(=N)N)NC(=O)[C@@H](N)CCCNC(=N)N)C(=O)N1CCC[C@H]1C(=O)N[C@@H](CCCNC(=N)N)C(=O)N[C@@H](Cc1c[nH]c2ccccc12)C(=O)NCC(N)=O (H-RRRYLPRWG-NH2)
[1]; read-out: IC50
  IC50: 82 nM
[2]
  Ki: 10.1 nM

## CC(C)C[C@H](NC(=O)[C@H](Cc1ccc(O)cc1)NC(=O)[C@H](CCCNC(=N)N)NC(=O)[C@H](CCCNC(=N)N)NC(=O)[C@@H](N)CCCNC(=N)N)C(=O)N1CCC[C@H]1C(=O)N[C@@H](CCCNC(=N)N)C(=O)N[C@@H](Cc1c[nH]c2ccccc12)C(=O)NCC(=O)O (H-RRRYLPRWG-OH)
[1]; read-out: IC50
  IC50: 111 nM
